This passage reports inhibition results from PubChem BioAssay AID493091 (Sanford-Burnham Center for Chemical Genomics, 2011).

Among all 340,000 compounds or so, about 3,000 (0.88%) were called active. The sample as a whole holds a higher share of actives than the screen did. Values without a mark were called inactive.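 How the source made its calls: active means inhibition above about 50% at 20 µM (limit read from the data); inactive means the rest.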

Sequence of Carboxy-terminal domain RNA polymerase II polypeptide A small phosphatase 1 (Homo sapiens) (Q9GZU7 76-261 limits assumed): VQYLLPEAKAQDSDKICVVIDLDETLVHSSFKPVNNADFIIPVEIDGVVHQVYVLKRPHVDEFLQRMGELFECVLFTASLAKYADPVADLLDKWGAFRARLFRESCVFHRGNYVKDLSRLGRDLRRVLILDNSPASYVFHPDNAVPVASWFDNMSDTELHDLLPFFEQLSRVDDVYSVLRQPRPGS

This test concerns the target Carboxy-terminal domain RNA polymerase II polypeptide A small phosphatase 1 (Homo sapiens) (UniProt Q9GZU7). Briefly: inhibition of human SCP1 dephosphorylation activity – biochemical, colorimetric, uHTS, primary screen (AID 493091).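 Further: plate controls were DMSO wells with enzyme for no effect and wells lacking enzyme for full effect.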 The conditions noted are these: Recombinant Scp1, phosphopeptide, malachite green phosphate absorbance; at 20 µM; stronger effect = higher value. The method, boiled down:
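System: truncated SCP-1 phosphatase (76-261aa); medium: Tris acetate buffer pH 5.5 with MgCl2 and Tween-20; incubation: 45 min room-temperature reaction, 5 min colour, 30 min stabiliser; compound: single 20 µM dose, 1% DMSO; reagent: Phosphorylated 17-residue peptide substrate; read-out: % inhibition at 20 µM; technique: colorimetric free-phosphate detection, absorbance 630 nm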
Regarding `O=[N+]([O-])c1ccc(N2CCOCC2)cc1`, the inhibition (usually the change of the read-out against control, counted positive when it falls) is -2.71%.
As to `CC(=O)N1CCN(S(=O)(=O)c2cccc(C(=O)NC3CCC(C)CC3)c2)CC1` (stereo unspecified), the inhibition was 5.39%.
As for `COc1ccccc1CN1CCNC(=O)C1CC(=O)N(C)CC1CCOCC1` (stereo unspecified), the figure is -2.19%; as for `COCCC(=O)N1CCC(Oc2ccc(C(=O)NCc3ccon3)cc2)CC1`, -1.77%; as for `CCOc1ccccc1/C=c1\sc2nc(-c3ccco3)nn2c1=O`, 78% (active).
As to `CSc1ccccc1NC(=O)c1cnc2sc(C)cn2c1=O`, the inhibition was -3.98%.
The same measure for `CC1(C)CCc2nc(SCc3ccccc3)c(C#N)cc2C1`: -11.5%.
For the compound `CCC(C)NC(=O)/C=C/c1ccc(S(=O)(=O)NCc2ccco2)cc1` (stereo unspecified), the inhibition is 6.25%.
The same measure for `N#CCCN1CCN(S(=O)(=O)c2ccc(S(=O)(=O)NC3CCCCC3)cc2)CC1`: -9.7%; for `COc1ccc(NC(=O)CN(C)C(=O)c2cc(-c3ccc(C)o3)nc3ccccc23)cc1`: -3.85%; for `Cc1ccc(NC(=O)c2cc(-c3ccc(C)o3)nc3ccccc23)nc1`: 67.5% (active).
Turning to `O=C(CN1CCCCC1)NC(=O)Nc1ccccc1F`, the inhibition is 1.25%.
`COc1ccc(OCc2cc(C(=O)NCC3(C)COC3)no2)c(Cl)c1`: the inhibition is -1.65%.
The same measure for `O=S1(=O)CC/C(=N\Nc2ccc(F)cc2)c2ccsc21`: -1.87%; for `Cc1ccc(NC(=O)COc2ccc(/C=N\NC(=O)c3cccnc3)cc2)cc1C`: 73% (active); for `C[C@]1(C(=O)NCCc2c[nH]c3ccccc23)C=C[C@@H](Cc2ccccc2)N1C(=O)c1ccccc1`: -5.17%.
As for `CCOc1ccc(S(=O)(=O)N/N=C(\C)c2ccc(Cl)c(Cl)c2Cl)cc1`, the figure is -6.85%; as for `COc1ccc(N2CCN(C(=O)CSc3nc4cc(OC)c(OC)cc4cc3C#N)CC2)cc1`, 67.5% (active).
As for `COc1ccc(S(=O)(=O)NCCCCOc2ccc(Cl)cc2)cc1`, the figure is -3.96%.
For `O=C(NN=Cc1ccccc1)c1ccccc1`, the inhibition was -6.69%.
For `Cc1c(CCC(=O)O)c(=O)oc2cc3occ(-c4ccccc4)c3cc12`, the inhibition is -18.2%.
`COc1ccc(S(=O)(=O)NCCc2cc3ccc(C)c(C)c3[nH]c2=O)cc1`: the inhibition was -6.43%.
With `O=[N+]([O-])c1cc(S(=O)(=O)Nc2cccc(Cl)c2)ccc1N=Nc1c(O)[nH]c2ccccc12`, the inhibition was 52.2% (active).
As for `O=C(Nc1ccc(-c2ccc3nncn3n2)cc1)C1CCCCC1`, the inhibition is -12.9%.
On to `CC(=O)c1ccc(NC(=O)C(C)N(C)CC(=O)Nc2ccccc2Cl)cc1` (stereo unspecified), for which the inhibition is 9.97%.
In the case of `COC(=O)c1ccc(S(=O)(=O)c2ccc(C(=O)OC)s2)s1`, the inhibition was -2.05%.
As for `COCCn1c(C)cc(C(=O)COC(=O)CNC(=O)c2ccco2)c1C`, the inhibition is -7.15%.
As for `CCOc1ccc(OCC)c(NC(=O)CN(C)S(=O)(=O)c2cccc3nsnc23)c1`, the figure is -5.95%; as for `O=C(CCC1CCCN(C(=O)Cc2ccc(F)cc2)C1)N1CCN(c2ccccn2)CC1` (stereo unspecified), -6.06%.
As for `CC1=NN(C(=O)CCc2ccccc2O)C(O)(C(F)(F)F)C1` (stereo unspecified), the figure is 63% (active); as for `Cc1ccccc1NC(=O)CSC(=O)c1ccccc1`, -4.57%.
In the case of `Cc1ccc(C(=O)NNc2ncnc3ccccc23)cc1`, the inhibition was 5.78%.
As for `Nc1ncc(CN2CCCC(C(=O)Nc3ccc(-c4ccco4)cc3)C2)cn1` (stereo unspecified), the figure is -3.44%; as for `COc1ccc(OC)c(NC(=O)CSc2nc(N)c(-c3ccccc3)c(=O)[nH]2)c1`, 3.19%; as for `Cc1c(Cl)c([N+](=O)[O-])nn1CCCC(=O)NC(C)c1ccccc1` (stereo unspecified), -27.1%.
As for `CCn1c(=O)n(CC)c2cc(N3CCCC3)c(NC(=O)c3ccccc3Br)cc21`, the figure is -2.26%; as for `COc1ccc(NS(=O)(=O)c2ccc(N3CCN(CCO)CC3)c([N+](=O)[O-])c2)cc1`, -2.43%; as for `C#CCOCCOCCOCCNc1nc(N2CCN(C(=O)CCCCCCCCCCNC(=O)[C@H]([C@@H](C)CC)n3cc(CCCCN=C(N)N)nn3)CC2)nc(N2CCN(C(=O)CCCCCCCCCCNC(=O)[C@H](CO)n3cc(CCCSC)nn3)CC2)n1`, 53% (active).
The same measure for `CCOc1ccc(OCC)c(NC(=O)CCS(=O)(=O)c2ccc(C)cc2)c1`: -14.2%; for `Cn1c(N)c(C(=O)COC(=O)c2ccc3ccccc3c2)c(=O)n(C)c1=O`: 53% (active); for `COc1ccccc1/C=C/C(=O)OCC(=O)NC1CCCCCC1`: -7.74%.
Take `O=C(CNCc1cccs1)Nc1cc(S(=O)(=O)N2CCCC2)ccc1Cl`: the inhibition was 1.26%.
Take `COc1ccc(NS(=O)(=O)c2cccc3nsnc23)cc1Cl`: the inhibition is -12.1%.
On to `CCCCCN1CC(O)=C(c2ccccc2)C1=N`, for which the inhibition is -2.2%.
For the compound `Cc1ccc(CNC(=O)C(=O)c2cn(CC(=O)N3CCCC3)c3ccccc23)cc1`, the inhibition was -10.2%.
The same measure for `C=CCc1cccc(/C=N/NC(=O)COc2ccc(-n3cnnn3)cc2)c1O`: -8.78%; for `O=C(NN1C(=O)C2C3C=CC(O3)C2C1=O)c1ccccc1` (stereo unspecified): 56% (active); for `COc1ccc(N2C(=O)C(CC(=O)Nc3ccc(F)cc3)N(CCc3cccs3)C2=O)cc1` (stereo unspecified): 0.58%.
Take `CN(CC(=O)Nc1ccc(F)c(F)c1F)C(=O)Cn1cnc2c1c(=O)n(C)c(=O)n2C`: the inhibition was -3.89%.
Regarding `CCCCNc1nc2ccccc2nc1NS(=O)(=O)c1cccs1`, the inhibition is -7.43%.
On to `C#CCOCCOCCOCCNc1nc(N2CCN(C(=O)Cn3cc(CCO)nn3)CC2)nc(N2CCN(C(=O)Cn3cc(CCCN=C(N)N)nn3)CC2)n1`, for which the inhibition is 4.14%.
In the case of `CN(Cc1ccccc1)C(=O)c1ccc(NC2=NC3CS(=O)(=O)CC3S2)cc1` (stereo unspecified), the inhibition was -3.86%.
As for `O=C(Cn1cc(/C=N/NC(=O)c2cccc(C(F)(F)F)c2)c2ccccc21)Nc1ccc(F)cc1`, the inhibition is 90.8% (active).
With `COc1cccc(NC(=O)Cn2cnc3sc(C)c(S(=O)(=O)N4CCN(C)CC4)c3c2=O)c1`, the inhibition was -1.94%.
Regarding `CNc1[nH]ncc1[N+](=O)[O-]`, the inhibition is -7.97%.
On to `COc1ccc(Cc2nnc(NS(=O)(=O)Cc3ccccc3)s2)cc1`, for which the inhibition is -2.23%.
